Results reported in PubChem BioAssay AID602309 (Southern Research Specialized Biocontainment Screening …, 2012).
Calls of active or inactive are those of the source.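 How the source made its calls: active means inhibition of 30% or more at any tested concentration; inactive means the rest.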

molecular target: M17 leucyl aminopeptidase (Plasmodium falciparum 3D7); assay: PfM17LAP leucine aminopeptidase inhibitors, dose response, biochemical, QFRET, set 3 (AID 602309); conditions: purified rPfM17LAP, H-Leu-NHMec fluorogenic cleavage
How it was run: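 Material – recombinant P. falciparum M17 leucyl aminopeptidase · Input – enzyme 5 µg/mL final · Buffer or medium – CoCl2-containing Tris buffer pH 7.5 · Also added – fluorogenic substrate H-Leu-NHMec at 0.1 mM final · Timing – 90 min reaction, room temperature · Technique – fluorescence at 370/460 nm · Read-out – IC50 from % inhibition dose-response fit · Benchmarks – full-reaction and no-enzyme controls · Replicates – triplicates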

| SMILES | IC50 [nM] |
| --- | --- |
| CCCCOc1ccc(C(C)C(=O)NO)cc1 (stereo not drawn) | 2160 |
| CCCCOc1cccc(CC(=O)NO)c1 | 2260 |
| CCC(C)Oc1ccc(CC(=O)NO)cc1 (stereo not drawn) | 2270 |
| CCCOc1ccc(CC(=O)NO)cc1 | 1390 |
| O=C(NO)c1ccc2ccccc2c1 | 46300 |

same assay, conditions: purified rPfM17LAP, H-Leu-NHMec fluorogenic cleavage; at 100 µM (top of the series)

| SMILES | inhibition |
| --- | --- |
| CCCCOc1ccc(CN(O)C(=O)c2ccccc2)cc1 | inactive |
| CCCCOc1cccc(CC(=O)OC)c1 | inactive |
| CCCCOc1ccc(C(C)(C)C(=O)O)cc1 | inactive |
| CCCCOc1ccc(C(C)(C)C(=O)NO)cc1 | inactive |
| CCCOc1ccc(CC(=O)O)cc1 | inactive |
| CCCCOc1ccc(C(C)C(=O)OC)cc1 (stereo not drawn) | inactive |
| CN(C)CCOc1ccc(CC(=O)O)cc1 | inactive |
| CCCCOc1ccc(CN(O)C(C)=O)cc1 | inactive |
